Test results published in ChEMBL document CHEMBL4725448, “Substituted Azabicyclo[2.2.1]heptanes as Selective Orexin-1 Antagonists: Discovery of JNJ-54717793” (ACS Med Chem Lett, 2020).
≈ marks a conversion by molar mass, not a printed value.

Tests used:
[1] = AUC (0 to 24 hrs) in rat assessed as NOAEL at 200 mg/kg/day, po administered as repeated dose for 6 days; assay type: ADME, organism-based; set-up: route oral, time 6 day, dose 200 mg/kg/day; details: in vivo
[2] = Ex vivo receptor occupancy at OX1R in Sprague-Dawley rat brain tenia tecta using [3H]SB-674042 labelling at 10 mg/kg, po measured after 6 hrs by autoradiography; assay type: functional
In short: (§1)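 Rats received a single oral dose, and OX1R occupancy was measured by ex vivo binding autoradiography in brain tenia tecta sections at 0.5, 2 and 6 h after dosing. Occupancy is expressed as percent. Brain and plasma drug levels (ng/mL) were also sampled at the 0.5 h time point.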

Orexin receptor type 2 = target: T1, Orexin receptor type 2 (Homo sapiens, UniProt O43614); experiment: Binding affinity to human OX2R
T1 sequence (O43614 whole entry): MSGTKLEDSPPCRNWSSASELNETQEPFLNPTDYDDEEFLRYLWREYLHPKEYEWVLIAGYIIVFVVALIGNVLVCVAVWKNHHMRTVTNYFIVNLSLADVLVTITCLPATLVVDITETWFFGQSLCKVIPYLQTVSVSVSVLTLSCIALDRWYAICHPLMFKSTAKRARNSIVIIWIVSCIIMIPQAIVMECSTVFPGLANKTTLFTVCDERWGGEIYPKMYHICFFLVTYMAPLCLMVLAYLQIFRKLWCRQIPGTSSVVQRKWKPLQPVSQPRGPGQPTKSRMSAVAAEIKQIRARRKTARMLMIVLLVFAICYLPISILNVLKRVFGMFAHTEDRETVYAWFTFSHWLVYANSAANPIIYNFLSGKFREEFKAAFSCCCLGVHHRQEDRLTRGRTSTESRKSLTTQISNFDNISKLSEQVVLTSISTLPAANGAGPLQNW

[3] = Dissociation constant, pKa of the compound; assay type: physicochemical
[4] = […] clearance in mouse at 1 mg/kg, iv and 5 mg/kg, po; assay type: ADME, organism-based; details: in vivo
[5] = Clearance in dog at 0.5 mg/kg, iv and […], po; assay type: ADME, organism-based, Canis lupus familiaris; details: in vivo, dose 2.5 mg/kg
[6] = AUC (0 to 24 hrs) in rat assessed as NOAEL at 200 mg/kg/day, po measured after immediately administered; assay type: ADME, organism-based; set-up: route oral, time 13 day, dose 200 mg/kg/day; details: in vivo
[7] = AUC (0 to 24 hrs) in rat assessed as NOAEL at 200 mg/kg/day, po administered as repeated dose for 13 days; assay type: ADME, organism-based; set-up: route oral, time 13 day, dose 200 mg/kg/day; details: in vivo
[8] = Ex vivo receptor occupancy at OX1R in Sprague-Dawley rat brain tenia tecta using [3H]SB-674042 labelling at 10 mg/kg, po measured after 0.5 hrs by autoradiography; assay type: functional; in short: as §1
[9] = Volume of distribution at steady state in primate; assay type: ADME; details: primates; read-out: Vdss
[10] = Ex vivo receptor occupancy at OX1R in Sprague-Dawley rat brain tenia tecta using [3H]SB-674042 labelling at 10 mg/kg, po measured after 2 hrs by autoradiography; assay type: functional; in short: as §1
[11] = target: T2, Orexin/Hypocretin receptor type 1 (Homo sapiens, UniProt O43613); experiment: Binding affinity to human […]
T2 sequence (O43613 whole entry): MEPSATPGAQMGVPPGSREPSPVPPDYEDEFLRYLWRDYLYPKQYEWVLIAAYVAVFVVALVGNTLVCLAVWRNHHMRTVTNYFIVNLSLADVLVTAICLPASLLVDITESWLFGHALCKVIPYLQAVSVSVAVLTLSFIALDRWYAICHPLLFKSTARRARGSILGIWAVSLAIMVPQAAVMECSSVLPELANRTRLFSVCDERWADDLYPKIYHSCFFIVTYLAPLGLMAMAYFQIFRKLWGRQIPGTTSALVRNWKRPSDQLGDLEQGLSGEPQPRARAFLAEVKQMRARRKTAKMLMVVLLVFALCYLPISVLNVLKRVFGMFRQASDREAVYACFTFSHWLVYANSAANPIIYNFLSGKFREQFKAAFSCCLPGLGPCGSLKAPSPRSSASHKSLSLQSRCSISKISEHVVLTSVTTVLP

[12] = Cmax in rat assessed as NOAEL at 200 mg/kg/day, po administered as repeated dose for 13 days; assay type: ADME, organism-based; set-up: route oral, time 13 day, dose 200 mg/kg/day; details: in vivo
[13] = Drug concentration in Sprague-Dawley rat brain at 30 mg/kg, po after 0.5 hrs by LC-MS/MS analysis; assay type: ADME, organism-based; details: read-out: Ct
In short: (§2)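 Brain and plasma levels (ng/mL) sampled 0.5 h after oral dosing at 10 or 30 mg/kg, alongside the ex vivo tenia tecta occupancy study.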

[14] = Permeability across basolateral to apical side in MDCK cells; assay type: ADME, cell-based, Canis lupus familiaris; details: dog
[15] = Protein binding in human plasma assessed as free fraction; assay type: ADME, cell-free
[16] = Volume of distribution at steady state in dog at 0.5 mg/kg, iv and […], po; assay type: ADME, organism-based, Canis lupus familiaris; details: in vivo, dose 2.5 mg/kg, read-out: Vdss
[17] = Drug concentration in Sprague-Dawley rat brain at 10 mg/kg, po after 0.5 hrs by LC-MS/MS analysis; assay type: ADME, organism-based; details: read-out: Ct; in short: as §2
[18] = AUC in human at 50 mg/day; assay type: ADME; set-up: dose 50 mg
[19] = Oral bioavailability in mouse at 5 mg/kg; assay type: ADME, organism-based; details: in vivo
[20] = Cmax in mouse assessed as NOAEL at 200 mg/kg/day, po measured after immediately administered; assay type: ADME, organism-based; set-up: route oral, time 13 day, dose 200 mg/kg/day; details: in vivo
[21] = Ex vivo receptor occupancy at OX1R in Sprague-Dawley rat brain tenia tecta using [3H]SB-674042 labelling at 30 mg/kg, po measured after 0.5 hrs by autoradiography; assay type: functional
In short: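 Ex vivo OX1R binding autoradiography in rat tenia tecta after a 30 mg/kg po dose; percent occupancy read at 0.5 and 2 h.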

[22] = Oral bioavailability in rat at 5 mg/kg; assay type: ADME, organism-based; details: in vivo
[23] = Cmax in rat assessed as NOAEL at 200 mg/kg/day, po administered as repeated dose for 6 days; assay type: ADME, organism-based; set-up: route oral, dose 200 mg/kg/day, time 6 day; details: in vivo
[24] = Ex vivo receptor occupancy at OX1R in po dosed rat tenia tecta after 60 mins; assay type: functional, organism-based; details: 1 h
[25] = Volume of distribution at steady state in rat at 1 mg/kg, iv and 5 mg/kg, po; assay type: ADME, organism-based; details: in vivo, read-out: Vdss

Work on O=C(c1cccc(F)c1-c1ncccn1)N1[C@@H]2CC[C@H]1[C@H](Nc1cnc(C(F)(F)F)cn1)C2 yielded an AUC at 144 h [1] of 62000 ng·h/mL, an Activity [2] of 17% and a Ki (Orexin receptor type 2) of 700 nM. It also gave a pKa [3] of less than 2, a clearance [4] of 29 mL/min/kg and a clearance [5] of 0.9 mL/min/kg. For the same compound, the AUC at 312 h [6] was 386000 ng·h/mL, the AUC at 312 h [7] was 36200 ng·h/mL and the Activity [8] was 70%. For the same compound, the Vd [9] was 0.8 L/kg, the Activity [10] was 41% and the Ki [11] was 16 nM. The Cmax [12] was 6980 ng/mL, the concentration at 0.5 h [13] was 687 ng/mL and the Papp B→A [14] was 64.4 ×10⁻⁶ cm/s. The fraction unbound [15] was 0.2, the Vd [16] was 0.6 L/kg and the concentration at 0.5 h [17] was 188 ng/mL. The AUC [18] was 6870 ng·h/mL, the bioavailability [19] was 58% and the Cmax [20] was 32900 ng/mL. For the same compound, the Activity [21] was 100%, the bioavailability [22] was 119% and the Cmax [23] was 8800 ng/mL. The EC50 [24] was 0.085 µg/mL (≈ 0.185 µM), the ED50 ([24]; po, time 60 min) was 1.3 mg/kg and the Vd [25] was 1.4 L/kg.
